Results published in ChEMBL document CHEMBL1921762, “Investigating the antimalarial action of 1,2,4-trioxolanes with fluorescent chemical probes” (J Med Chem, 2011).
Calls of active or inactive are those of the source. The rule behind the calls is not given here.

What was measured:
[1] = Drug uptake in Plasmodium falciparum assessed as cytoplasmic accumulation at 500 nM; assay type: ADME, Cytoplasm; conditions: 0.5 µM
Method in brief: (§1)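 Mixed-stage P. falciparum cultures were exposed to 500 nM fluorescent probe for 10 min in RPMI at 37 °C. They were washed twice with PBS, viewed directly or after 0.2% saponin release, and imaged live by epifluorescence at 100X oil immersion, with phase contrast overlay.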

Plasmodium falciparum [2] = test: Drug uptake in Plasmodium falciparum assessed as subcellular localization at 500 nM; assay type: ADME, organism-based; conditions: 0.5 µM; method in brief: as §1
Plasmodium falciparum [3] = test: Antimalarial activity against Plasmodium falciparum FCB infected in human A-positive type erythrocytes after 72 hrs by SYBR Green I assay
Plasmodium falciparum [4] = test: Induction of peroxidation of Plasmodium falciparum membrane-incorporated BODIPY at 250 nM after 2.5 hrs by fluorescence microscopic analysis; assay type: functional, organism-based
Method in brief: (§2)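 Cultures at each asexual stage were exposed at 37 °C for 2.5 h to 250 nM compound or 0.01% MeOH vehicle, then to 40 nM BODIPY 581/591 C11 for a further 30 min. Trophozoites were saponin-released; ring and segmenter stages were imaged in erythrocytes. Peroxidation was read as a red-to-yellow/green fluorescence shift by microscopy.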

Plasmodium falciparum [5] = test: Induction of peroxidation of Plasmodium falciparum membrane-incorporated BODIPY at ring stage at 250 nM after 2.5 hrs by fluorescence microscopic analysis; assay type: functional, organism-based; method in brief: as §2
Plasmodium falciparum [6] = test: Induction of peroxidation of Plasmodium falciparum membrane-incorporated BODIPY at trophozoite stage at 250 nM after 2.5 hrs by fluorescence microscopic analysis; assay type: functional, organism-based; method in brief: as §2
Plasmodium falciparum [7] = test: Induction of peroxidation of Plasmodium falciparum membrane-incorporated BODIPY at asexual stage at 250 nM after 2.5 hrs by fluorescence microscopic analysis; assay type: functional, organism-based; method in brief: as §2
[8] = Binding affinity to Plasmodium falciparum calcium-transporting ATPase
Plasmodium falciparum [9] = test: Antimalarial activity against Plasmodium falciparum K1 infected in human A-positive type erythrocytes after 72 hrs by SYBR Green I assay; conditions: K1, 72 h
[10] = Drug uptake in Plasmodium falciparum assessed as accumulation in small spherical structures in digestive vacuole at 500 nM; assay type: ADME; conditions: 0.5 µM; method in brief: as §1
[11] = Drug uptake in Plasmodium falciparum […] lipid bodies assessed decrease in fluorescence at 500 nM pretreated with 500 nM unlabeled compound; assay type: ADME; conditions: 0.5 µM
Method in brief: (§3)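 Mid- to late trophozoite cultures were pre-treated for 10 min at 37 °C with 500 nM unlabeled trioxolane or 0.01% MeOH vehicle in warm complete medium. Medium was then replaced with 500 nM fluorescent trioxolane for 10 min. Cells were washed, saponin-released and examined by fluorescence microscopy. Labeled NLB were counted in ~10 random fields (~300 parasites per group) and normalised to parasite number. Results are % decrease versus MeOH, from 3 experiments with t test.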

[12] = Drug uptake in Plasmodium falciparum assessed as accumulation in […] lipid bodies at 500 nM in presence of methanol; assay type: ADME; conditions: 0.5 µM; method in brief: as §3
[13] = Drug uptake in Plasmodium falciparum assessed as accumulation in nuclear lipid bodies at 500 nM; assay type: ADME; conditions: 0.5 µM, in the assay text read “neutral lipid bodies” for “nuclear lipid bodies”
Method in brief: (§4)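 Mixed-stage P. falciparum cultures (strains FCB and 7G8, grown in human A+ or AB+ erythrocytes at 37 °C in supplemented RPMI 1640 under 90% N2/5% O2/5% CO2) were exposed to 500 nM probe for 10 min in RPMI at 37 °C. Cells were washed twice with PBS, viewed directly or after 0.2% saponin release, and imaged by 100X oil-immersion epifluorescence with phase contrast.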

[14] = Drug uptake in Plasmodium falciparum assessed as accumulation in membranous structures at 500 nM; assay type: ADME; conditions: 0.5 µM; method in brief: as §4

In the case of `CN(C)c1cccc2c(S(=O)(=O)NCCCNC3CCC4(CC3)OOC3(O4)C4CC5CC(C4)CC3C5)cccc12` (mixture of isomers), the Drug uptake [1] is reported as “Active”, the Drug uptake (Plasmodium falciparum [2]) is reported as “Not Active” and the IC50 (Plasmodium falciparum [3]) is reported as 14.6 nM.

For `CC(C)(C)OC(=O)NCCCNC1CCC2(CC1)OOC1(O2)C2CC3CC(C2)CC1C3` (mixture of isomers), the Activity (Plasmodium falciparum [4]) was “Active”, the Activity (Plasmodium falciparum [5]) was “Active” and the Activity (Plasmodium falciparum [6]) was “Active”. For the same molecule, the Activity (Plasmodium falciparum [7]) was “Active” and the IC50 (Plasmodium falciparum [3]) was 12.6 nM.

Work on `CC(C)(N)CNC(=O)C[C@H]1CC[C@]2(CC1)OO[C@]1(O2)C2CC3CC(C2)CC1C3` [OZ277] yielded a Ki [8] of 7900 nM and an IC50 (Plasmodium falciparum [9]) of 2.5 nM.

For `CN(C)c1cccc2c(S(=O)(=O)OC34CC5CC(C3)C3(OOC6(CCCCC6)O3)C(C5)C4)cccc12` (mixture of isomers), the Drug uptake [10] was “Active”, the Drug uptake [11] was “Not Active” and the Drug uptake [12] was “Active”. For the same molecule, the IC50 (Plasmodium falciparum [3]) was 17.9 nM.

`C[C@@H]1CC[C@H]2[C@@H](C)C(=O)O[C@@H]3O[C@@]4(C)CC[C@@H]1[C@]32OO4` [ARTEMISININ] showed an IC50 (Plasmodium falciparum [3]) of 8 nM.

With `CN(C)c1cccc2c(S(=O)(=O)OC34CC5CC(C3)C3(OCC6(CCCCC6)O3)C(C5)C4)cccc12` (mixture of isomers) the Drug uptake [13] was “Not Active”, the Drug uptake [14] was “Not Active” and the IC50 (Plasmodium falciparum [3]) was 25000 nM.
